Screening data from PubChem.
Shown are actives, neighbours in structure and some others; about 3.5% of the full set was active somewhere.
MrgX1 allo act – positive allosteric modulators of MrgX1, primary screen, HEK293 cells, Fluo-4 calcium flux | Mas-related G-protein coupled receptor member X1 (Homo sapiens), Q96LB2 | FDSS; stronger effect = higher value | B-score at 10 µM | 310,000 compounds, 0.63% hits | AID 588675, 2011;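 active = plate-corrected calcium response at least 3 library SD above typical, normal starting fluorescence, not activating the receptor alone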;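 note: compound read alongside a low EC10 to EC30 dose of BAM8-22 agonist; peak minus trough fluorescence over baseline measured at the second addition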
MrgX1 antagonist – antagonists of human MrgX1 receptor, primary screen, HEK293 cells, Fluo-4 calcium flux; B-score at 10 µM; 310,000 compounds, 1.3% hits; BAM8-22 antagonism; stronger effect = lower value; Mas-related G-protein coupled receptor member X1 (Homo sapiens), Q96LB2; AID 588676, 2011;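 active = calcium-response B-score plate-corrected more than 3 library SD below zero, starting fluorescence within 5 deviations, no agonist response on first addition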;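 note: peak minus trough fluorescence over baseline after final BAM8-22 challenge near maximal dose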
MrgX1 agonist – agonists of human MrgX1 receptor, primary screen, HEK293 cells, Fluo-4 calcium flux | Mas-related G-protein coupled receptor member X1 (Homo sapiens), Q96LB2 | Fluo-4 calcium fluorescence, agonist mode; stronger effect = higher value | B-score at 10 µM | 310,000 compounds, 0.44% hits | AID 588627, 2011;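 active = calcium response B-score plate-corrected fluorescence ratio at least 3 library SD, with starting fluorescence B-score inside 5 SD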
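Assay system: MrgX1-expressing HEK293 cells / Amount: fifteen thousand cells per well / Doses: test compound in the initial addition of three / Timing: cells plated overnight, dye loaded 0.5 h 37 °C, 0.5 h room temperature / Technique: kinetic calcium dye fluorescence, Fluo-4 NW / Control set: positive and negative controls per plate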
RGS4 pot – RGS4 potentiators or activators, primary screen, cell-based, HEK293 M3R inducible RGS4, calcium flux. 310,000 compounds, 0.92% hits. AID 463111, 2010. B-score at 10 µM. carbachol calcium flux Fluo4; stronger effect = lower value;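 active = B-score of the integrated calcium signal more than 4 SD below the library mean, with starting fluorescence not abnormally high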;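 note: negative B-score means reduced calcium response which marks RGS4 activation or potentiation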
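System – HEK293 FlpIn-TREx cells, stable M3R, doxycycline-inducible RGS4 · Reagent – ECmax carbachol challenge · Times – compound preincubation 20 min at room temperature before agonist · Technique – Fluo4 fluorescence kinetic imaging of calcium · Measure – B score of integrated Fluo4 ratio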
RGS4 block – RGS4 inhibitors, primary screen, cell-based, HEK293 M3R inducible RGS4, calcium flux | Regulator of G-protein signaling 4 (Homo sapiens), P49798 | Fluo-4 calcium flux; stronger effect = higher value; triggered by carbachol at its EC20 | B-score at 10 µM | 310,000 compounds, 0.45% hits | AID 463165, 2010;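 active = B-score, a plate-corrected calcium signal, over three deviations above library mean, with baseline fluorescence within five deviations of library mean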;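 note: RGS4 expression induced by doxycycline in cells with stable M3 receptor; B-score is computed from the integrated fluorescence ratio over baseline after carbachol; higher B-score means a larger calcium signal and so more RGS4 inhibition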
Target sequence (P49798 whole entry, looked up): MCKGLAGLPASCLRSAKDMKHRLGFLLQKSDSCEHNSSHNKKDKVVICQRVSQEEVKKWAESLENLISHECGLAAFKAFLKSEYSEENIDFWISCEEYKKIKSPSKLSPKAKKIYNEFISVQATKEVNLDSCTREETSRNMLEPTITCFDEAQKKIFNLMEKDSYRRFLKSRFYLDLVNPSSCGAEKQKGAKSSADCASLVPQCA
Each line names hits and unclear results; the compound was inactive in the other large screens.

Cc1sc2ncnc(N3CCOCC3)c2c1C	none
CC(C)c1ccc(NC(=O)[C@@H](C)NC(=O)[C@@H]2Cc3ccccc3CN2)cc1	RGS4 pot -7.4
COn1c2c(c3c4nonc4ccc31)CCCC2	none
NCCNC(=O)Cc1cccc(NC(=O)Cc2ccc(Nc3ncnc4c3ncn4[C@@H]3O[C@H](CO)[C@@H](O)[C@H]3O)cc2)c1	MrgX1 allo act 8.2
C=CCn1c(SCc2csc(-c3ccc(C)cc3)n2)nnc1-c1ccccc1OC	MrgX1 antagonist -6
CCOc1ccccc1N1CCN(C(=O)c2ccncc2)CC1	none
CCN(CC)C(=O)c1c2c(nc3ccccc13)-c1ccccc1CC2	RGS4 pot -7
Clc1ccc(CNC2CCCC2)c(Cl)c1	none
CC(=O)Oc1ccc(N2C(=O)C3C(C2=O)C(C(=O)c2ccc(Cl)cc2)N2CCCC32)cc1 (configuration not stated)	MrgX1 agonist 30
O=C(Cn1nnc2ccccc21)OCC(=O)c1ccccc1	MrgX1 antagonist -6.1
N=c1ccn2c(n1)OC1C(O)C(CO)OC12 (configuration not stated)	none
CCOc1ccc(NC(=O)Nc2ccccc2SC)cc1	none
CCC[N+]1(CC#CC(O)(c2ccccc2)C2CCCCC2)CCCCC1 (configuration not stated)	RGS4 pot -8.15
O=c1c2cc(Cl)ccc2nc(-c2ccccc2)n1O	none
N/C(=N\OC(=O)c1ccc(=O)n(Cc2ccccc2)c1)c1ccccn1	MrgX1 antagonist -5.1
O=C(NN=C1CCCCCC1)c1cccs1	none
CN(CC(=O)Nc1c(Cl)cccc1Cl)C(=O)C1CCN(C(=O)Nc2ccccc2)CC1	none
NC(=S)NC(c1ccccc1)c1ccncc1 (configuration not stated)	none
CCOC(=O)[C@@H]1[C@H]2COc3ccc(Br)cc3[C@@H]2N2C(=O)N(c3ccc(C)cc3)C(=O)[C@]12C	none
COc1ccc(S(=O)(=O)N(CC(=O)NCc2ccncc2)c2cc(C)cc(C)c2)cc1OC	none
Cc1ccc(O)c(C(=O)c2cc(C#N)c(=O)n(-c3nccs3)c2)c1	MrgX1 agonist 53
Cn1c(=O)n(CCc2ccccc2)c(=O)c2c1nc1n2CCCN1CCc1ccccc1	RGS4 pot -7.7
CCC(C)/C(C)=N/NC(=O)c1ccc(COc2ccc(Cl)c(C)c2)cc1 (configuration not stated)	MrgX1 allo act 10 (no result: RGS4 pot, RGS4 block)
COc1ccc(Cc2nnc(SCC(=O)N(C)CC(=O)Nc3ccc(C)cc3)o2)cc1	MrgX1 antagonist -4.59
CCOC(=O)c1c(C)[nH]c(C(=O)N2CCCC(C(=O)c3ccccc3OC)C2)c1C (configuration not stated)	MrgX1 allo act 27
Cc1ccc(/C=C2\SC(=S)N(c3cccnc3)C2=O)o1	none
COc1ccc(OC)c(C(=O)/C=C/c2cccnc2)c1	none
CCc1nnc(NS(=O)(=O)c2ccc(NC(=O)c3ccccc3OC)cc2)s1	none
COc1ccc(-c2cc(C(=O)N(C)Cc3ccccc3F)c3ccccc3n2)cc1OC	RGS4 pot -8.2
CC(=O)O[C@@H]1C[C@H]2C(C)(C)C(=O)C=C[C@]2(C)[C@H]2CC[C@@]3(C)[C@H](c4ccoc4)OC(=O)[C@H]4O[C@]43[C@@]21C	MrgX1 allo act 9.8
O=C(Nc1ccc(S(=O)(=O)N2CCCC2)cc1)c1ccc(CN2CCOCC2)cc1	none
NC(N)=N/N=C/c1ccc(Cl)c(Cl)c1	MrgX1 agonist 30.6
Cc1cc(/C=C2\C(=N)N3N=C(C(C)C)SC3=NC2=O)c(C)n1Cc1ccccc1	MrgX1 allo act 16
